Data on 23 compounds can be found in ChEMBL document CHEMBL1125600, “Sulfonylbenzoyl-nitrostyrenes: potential bisubstrate type inhibitors of the EGF-receptor tyrosine protein kinase” (J Med Chem, 1991).

Molecules are shown by their SMILES.

Test [1] has as its target Epidermal growth factor receptor (Homo sapiens, UniProt P00533). The test is described as follows: Inhibition of the epidermal growth factor receptor expressed in A431 cell line.
The target of test [2] is Tyrosine-protein kinase ABL (Homo sapiens, UniProt P00519+P42684). The test is described as follows: Inhibition of recombinant v-Abl tyrosine kinase. The class given is protein assay. Summed up:
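The reaction contained 20 mM Tris pH 7.5, 10 mM MgCl2, 10 µM [γ-32P]ATP and about 50 ng enzyme. Compounds were in DMSO. Reactions were stopped with trichloroacetic acid and aliquots were spotted on P81 paper.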

Test [3] is described as follows: Antiproliferative activity tested by using EGF- stimulated cellular proliferation of balb/MK mouse epidermal keratinocytes (balb/MK cells).
A short description of test [4]: Inhibition of the protein kinase C.

Sequence of Epidermal growth factor receptor (P00533 whole entry): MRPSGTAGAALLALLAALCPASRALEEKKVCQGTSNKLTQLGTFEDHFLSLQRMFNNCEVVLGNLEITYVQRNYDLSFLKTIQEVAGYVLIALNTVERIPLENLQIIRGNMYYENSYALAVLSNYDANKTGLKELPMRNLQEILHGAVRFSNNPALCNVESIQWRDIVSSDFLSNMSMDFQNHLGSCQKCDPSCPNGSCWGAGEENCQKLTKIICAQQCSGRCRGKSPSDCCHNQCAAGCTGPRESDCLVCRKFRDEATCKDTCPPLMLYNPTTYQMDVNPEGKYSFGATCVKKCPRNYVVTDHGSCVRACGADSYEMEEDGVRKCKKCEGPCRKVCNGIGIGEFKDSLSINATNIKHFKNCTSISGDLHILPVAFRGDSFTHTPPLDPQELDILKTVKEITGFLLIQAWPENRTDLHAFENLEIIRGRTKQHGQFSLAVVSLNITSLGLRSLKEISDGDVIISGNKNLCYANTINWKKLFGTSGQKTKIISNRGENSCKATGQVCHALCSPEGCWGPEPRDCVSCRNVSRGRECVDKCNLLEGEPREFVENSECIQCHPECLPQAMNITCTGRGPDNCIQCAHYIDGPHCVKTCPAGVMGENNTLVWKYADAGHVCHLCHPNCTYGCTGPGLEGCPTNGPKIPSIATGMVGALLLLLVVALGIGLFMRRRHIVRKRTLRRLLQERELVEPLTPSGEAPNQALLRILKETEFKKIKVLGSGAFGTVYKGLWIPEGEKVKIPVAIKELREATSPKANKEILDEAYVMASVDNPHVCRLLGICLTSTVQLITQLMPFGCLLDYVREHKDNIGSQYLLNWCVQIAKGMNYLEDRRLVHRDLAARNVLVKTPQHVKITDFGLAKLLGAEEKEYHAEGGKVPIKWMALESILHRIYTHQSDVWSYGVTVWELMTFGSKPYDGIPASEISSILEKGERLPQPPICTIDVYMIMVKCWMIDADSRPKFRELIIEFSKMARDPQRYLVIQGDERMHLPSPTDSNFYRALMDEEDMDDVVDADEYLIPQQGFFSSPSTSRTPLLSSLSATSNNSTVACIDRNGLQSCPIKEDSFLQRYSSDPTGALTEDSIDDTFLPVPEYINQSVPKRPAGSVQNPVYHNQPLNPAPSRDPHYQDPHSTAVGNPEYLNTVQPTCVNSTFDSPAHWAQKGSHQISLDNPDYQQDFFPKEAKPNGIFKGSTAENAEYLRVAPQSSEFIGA

Turning to `O=[N+]([O-])/C=C/c1ccc(O)cc1`, the half-maximal inhibitory concentration (IC50) is 10.1 µM in test [1], over 100 µM in test [2], 4.8 µM in test [3] and over 500 µM in test [4].

As for `COc1cc(/C=C/[N+](=O)[O-])ccc1O`, the concentration for half-maximal inhibition (IC50) in test [1] is 7.9 µM; in test [2], over 100 µM; in test [3], 3.5 µM; in test [4] it was over 500 µM.

On to `C[C@@H](NC(=O)c1ccc(S(=O)(=O)Oc2ccc(/C=C/[N+](=O)[O-])cc2)cc1)C(=O)N[C@H](C)C(=O)NCCNC(=O)OC(C)(C)C`, for which the IC50 was over 50 µM in test [1], over 50 µM in test [3] and over 500 µM in test [4].

As for `NCCNC(=O)c1ccc(S(=O)(=O)Oc2ccc(/C=C/[N+](=O)[O-])cc2)cc1`, the IC50 in test [1] was 5.4 µM; in test [2], 5 µM; in test [3], 32 µM; in test [4], 60 µM.

Take `C[C@@H](NC(=O)c1ccc(S(=O)(=O)Oc2ccc(/C=C/[N+](=O)[O-])cc2)cc1)C(=O)N[C@H](C)C(=O)NCCN`: the IC50 is 17 µM in test [1], 15 µM in test [2], over 50 µM in test [3] and 250 µM in test [4].

Turning to `C[C@@H](NC(=O)[C@@H](C)NC(=O)c1ccc(S(=O)(=O)Oc2ccc(/C=C/[N+](=O)[O-])cc2)cc1)C(=O)O`, the 50% inhibitory concentration (IC50) in test [1] was 7 µM; in test [2] it was 35 µM; in test [3], over 50 µM; in test [4], over 100 µM.

Regarding `C[C@@H](NC(=O)c1ccc(S(=O)(=O)Oc2ccc(/C=C/[N+](=O)[O-])cc2)cc1)C(=O)N[C@H](C)C(=O)OC(C)(C)C`, the IC50 is 40 µM in test [1], over 100 µM in test [2], 2.7 µM in test [3] and over 450 µM in test [4].

In the case of `CC(C)(C)OC(=O)NCCNC(=O)c1ccc(S(=O)(=O)Oc2ccc(/C=C/[N+](=O)[O-])cc2)cc1`, the half-inhibitory concentration (IC50) in test [1] was 1.4 µM; in test [2], over 100 µM; in test [3] it was 4.8 µM; in test [4], 320 µM.

Turning to `COc1cc(/C=C/[N+](=O)[O-])ccc1OS(=O)(=O)c1ccc(C(=O)O)cc1`, the IC50 was 2.8 µM in test [1], 40 µM in test [2], 35 µM in test [3] and over 500 µM in test [4].

Turning to `O=C(O)c1ccc(S(=O)(=O)Oc2ccc(/C=C/[N+](=O)[O-])cc2)cc1O`, the IC50 in test [1] was 0.054 µM; in test [2] it was 27 µM; in test [3], over 50 µM; in test [4], 500 µM.

For `COc1cc(/C=C/[N+](=O)[O-])ccc1OS(=O)(=O)c1ccc(C(=O)OC[C@H]2O[C@@H](n3cnc4c(N)ncnc43)[C@H](O)[C@@H]2O)cc1`, the IC50 in test [1] was found to be 0.5 µM; in test [2], 100 µM; in test [3], 45 µM; in test [4], 10 µM.

As for `Nc1ncnc2c1ncn2[C@@H]1O[C@H](COC(=O)c2ccc(S(=O)(=O)Oc3ccc(/C=C/[N+](=O)[O-])cc3)cc2)[C@@H](O)[C@H]1O`, the IC50 was 0.6 µM in test [1], over 100 µM in test [2], 61 µM in test [3] and 13 µM in test [4].

For `CCCCNC(=O)c1ccc(S(=O)(=O)Oc2ccc(C=O)cc2)cc1`, the results for the IC50 in test [1] and in test [3] were over 100 µM and over 50 µM, respectively.

`CNC(=O)c1ccc(S(=O)(=O)Oc2ccc(/C=C/[N+](=O)[O-])cc2)cc1`: the half-maximal inhibitory concentration (IC50) worked out at 0.4 µM in test [1], 35 µM in test [2], 5.2 µM in test [3] and 290 µM in test [4].

For `COC(=O)c1ccc(S(=O)(=O)Oc2ccc(/C=C/[N+](=O)[O-])cc2)cc1O`, the IC50 in test [1] was 1.8 µM; in test [2], over 100 µM; in test [3], 5.7 µM.

For `O=C(O)c1ccc(S(=O)(=O)Oc2ccc(/C=C/[N+](=O)[O-])cc2)cc1`, the IC50 was 1 µM in test [1], 100 µM in test [2], over 50 µM in test [3] and over 500 µM in test [4].

As to `CCCCNC(=O)c1ccc(S(=O)(=O)Oc2ccc(/C=C/[N+](=O)[O-])cc2)cc1`, the half-maximal inhibitory concentration (IC50) in test [1] is 4.8 µM; in test [2], over 100 µM; in test [3] it was 3.8 µM; in test [4], over 500 µM.

Consider `COC(=O)c1ccc(S(=O)(=O)Oc2ccc(/C=C/[N+](=O)[O-])cc2)cc1`, for which the 50% inhibitory concentration (IC50) in test [1] is 1.5 µM; in test [2] it was over 100 µM; in test [3], 12 µM; in test [4], over 500 µM.

As for `O=C(O)c1ccc(S(=O)(=O)Oc2ccc(/C=C/[N+](=O)[O-])cc2)c(O)c1`, the half-inhibitory concentration (IC50) was 0.31 µM in test [1], 100 µM in test [2], over 50 µM in test [3] and over 500 µM in test [4].

For the compound `C/C(=C\c1ccc(O)c(O)c1)[N+](=O)[O-]`, the concentration for half-maximal inhibition (IC50) was 9.4 µM in test [1], 100 µM in test [2], 2.1 µM in test [3] and over 500 µM in test [4].

As for `CC(C)(C)NC(=O)c1ccc(S(=O)(=O)Oc2ccc(/C=C/[N+](=O)[O-])cc2)cc1`, the half-inhibitory concentration (IC50) in test [1] was 1.3 µM; in test [2], over 100 µM; in test [3] it was 2.1 µM; in test [4], 340 µM.

For `O=[N+]([O-])/C=C/c1ccc(O)c(O)c1`, the IC50 is 8.8 µM in test [1], 100 µM in test [2], 2.9 µM in test [3] and over 500 µM in test [4].

Turning to `CNC(=O)c1ccc(S(=O)(=O)Oc2ccc(/C=C(\C)[N+](=O)[O-])cc2OC)cc1`, the half-maximal inhibitory concentration (IC50) in test [1] was 4 µM; in test [3] it was 2.1 µM; in test [4] it was over 500 µM.
